Results from ChEMBL document CHEMBL1155898 (J Med Chem, 2008).
The source made the active and inactive calls.

Columns and labels:
[1] = Displacement of [3H]flumazenil from CBR in bovine cortical membrane; type: cell membranes, Bos taurus
In short: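 Bovine or human cortical membranes washed free of endogenous GABA. […] Nonspecific binding with 10 µM diazepam. At least six concentrations over 3 log units, DMSO 2%. IC50 converted to Ki by Cheng-Prusoff (Kd 0.85 nM bovine, 0.91 nM human). Ki is the mean of three determinations.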

[2] = organism: Homo sapiens; assay: Ratio of Ki for human CBR in absence of GABA to Ki for human CBR in presence of 50 uM GABA
[3] = organism: Bos taurus; assay: Ratio of Ki for bovine CBR in absence of GABA to Ki for bovine CBR in presence of 50 uM GABA
[4] = organism: Rattus norvegicus; assay: Agonist activity at CBR in Sprague-Dawley rat brain cortex assessed as increase in chloride influx; type: functional, tissue-based
[5] = organism: Bos taurus; assay: Displacement of [3H]flumazenil from CBR in bovine cortical membrane at 10 uM; type: cell membranes
[6] = organism: Rattus norvegicus; assay: Inverse agonist activity at CBR in Sprague-Dawley rat brain cortex assessed as decrease in chloride influx; type: functional
[7] = Displacement of [3H]flumazenil from CBR in human cortical membrane; type: cell membranes
In short: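 Bovine or human cortical membranes washed free of endogenous GABA. Nonspecific binding with 10 µM diazepam. At least six concentrations over 3 log units, DMSO 2%. Ki is the mean of three determinations.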

[8] = organism: Homo sapiens; assay: Displacement of [3H]flumazenil from CBR in human cortical membrane at 10 uM; type: cell membranes
[9] = tested on: Mus musculus; assay: Effect on ethanol-induced sleep in CD1 albino mouse assessed as induction time 6.5 mg/kg, po; type: functional
In short: (§1)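 Mice dosed po or ip in 1% CMC (10 mL/kg). Ethanol 4 g/kg ip given 30 min later. Sleep time taken as duration of loss of righting reflex, cut-off 210 min. At least 15-20 mice per group; ANOVA/Fisher PLSD.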

[10] = tested on: Mus musculus; assay: Toxic myorelaxant activity in CD1 albino mouse assessed as number of falls in 30 secs at 0.3 mg/kg, po after 30 mins by rotarod test; type: toxicity, organism-based; parameters: dose 0.3 mg/kg, route oral; settings: in vivo
In short: (§2)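 Male CD-1 mice, dosed po or ip in 1% CMC (10 mL/kg). Rota-rod at 16 rpm; falls counted over 30 s, 30 min after dosing. At least 15-20 mice per group; ANOVA with Fisher PLSD versus CMC/saline controls.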

[11] = tested on: Mus musculus; assay: Effect on learning and memory performance in CD1 albino mouse assessed as training session latency at 3 mg/kg, po by passive avoidance test; type: functional
In short: (§3)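 Mice dosed po or ip in 1% CMC (10 mL/kg). Step-through passive avoidance in a two-compartment box (lit and dark, joined by guillotine door); latencies recorded in training and retention sessions. At least 15-20 mice per group; ANOVA/Fisher PLSD versus CMC controls.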

[12] = tested on: Mus musculus; assay: Antianxiety activity in CD1 albino mouse assessed as number of crosses at 12.5 mg/kg, po by light-dark box method; type: functional
In short: (§4)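 Male CD-1 mice given drug po or ip in 1% CMC at 10 mL/kg. Light/dark box: number of transfers between compartments and time spent in the lit side recorded. At least 15-20 mice per group; ANOVA/Fisher PLSD versus vehicle.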

[13] = tested on: Mus musculus; assay: Effect on learning and memory performance in CD1 albino mouse assessed as training session latency at 6.5 mg/kg, po by passive avoidance test; type: functional; in short: as §3
[14] = tested on: Mus musculus; assay: Effect on ethanol-induced sleep in CD1 albino mouse time assessed as endurance time 1 mg/kg, ip; type: functional; settings: route intraperitoneal; in short: as §1
[15] = tested on: Mus musculus; assay: Anticonvulsant activity in CD1 albino mouse assessed as pentylenetetrazole-induced death latency time at 6.5 mg/kg, po; type: functional
In short: (§5)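 Mice dosed po or ip in 1% CMC (10 mL/kg). Pentylenetetrazole 90 mg/kg sc given 30 min later; clonic generalized convulsions observed over 30 min. ANOVA/Fisher PLSD versus vehicle controls.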

[16] = tested on: Mus musculus; assay: Effect on ethanol-induced sleep in CD1 albino mouse assessed as induction time at 3 mg/kg, po; type: functional; in short: as §1
[17] = tested on: Mus musculus; assay: Toxic myorelaxant activity in CD1 albino mouse assessed as number of falls in 30 secs at 1 mg/kg, po after 30 mins by rotarod test; type: toxicity, organism-based; parameters: dose 1 mg/kg, route oral; settings: in vivo; in short: as §2
[18] = tested on: Mus musculus; assay: Antianxiety activity in CD1 albino mouse assessed as number of crosses at 6.5 mg/kg, po by light-dark box method; type: functional; in short: as §4
[19] = tested on: Mus musculus; assay: Effect on ethanol-induced sleep in CD1 albino mouse assessed as induction time 12.5 mg/kg, po; type: functional; in short: as §1
[20] = tested on: Mus musculus; assay: Toxic myorelaxant activity in CD1 albino mouse assessed as number of falls in 30 secs at 6.5 mg/kg, po after 30 mins by rotarod test; type: toxicity, organism-based; parameters: dose 6.5 mg/kg, route oral; settings: in vivo; in short: as §2
[21] = tested on: Mus musculus; assay: Antianxiety activity in CD1 albino mouse assessed as number of crosses at 3 mg/kg, po by light-dark box method; type: functional; in short: as §4
[22] = tested on: Mus musculus; assay: Anticonvulsant activity in CD1 albino mouse assessed as pentylenetetrazole-induced death latency time at 3 mg/kg, po by; type: functional; in short: as §5
[23] = tested on: Mus musculus; assay: Anticonvulsant activity in CD1 albino mouse assessed as pentylenetetrazole-induced convulsion latency time at 6.5 mg/kg, po; type: functional; in short: as §5
[24] = tested on: Mus musculus; assay: Antianxiety activity in CD1 albino mouse assessed as time spent in light at 3 mg/kg, po by light-dark box method; type: functional; in short: as §4
[25] = tested on: Mus musculus; assay: Antianxiety activity in CD1 albino mouse assessed as number of crosses at 1 mg/kg, po by light-dark box method; type: functional; in short: as §4
[26] = tested on: Mus musculus; assay: Antianxiety activity in CD1 albino mouse assessed as time spent in light at 0.3 mg/kg, po by light-dark box method; type: functional; in short: as §4
[27] = tested on: Mus musculus; assay: Antianxiety activity in CD1 albino mouse assessed as number of crosses at 0.3 mg/kg, po by light-dark box method; type: functional; in short: as §4
[28] = tested on: Mus musculus; assay: Toxic myorelaxant activity in CD1 albino mouse assessed as number of falls in 30 secs at 3 mg/kg, po after 30 mins by rotarod test; type: toxicity, organism-based; parameters: dose 3 mg/kg, route oral; settings: in vivo; in short: as §2
[29] = tested on: Mus musculus; assay: Effect on ethanol-induced sleep in CD1 albino mouse assessed as induction time 1 mg/kg, ip; type: functional; settings: route intraperitoneal; in short: as §1
[30] = tested on: Mus musculus; assay: Antianxiety activity in CD1 albino mouse assessed as time spent in light at 12.5 mg/kg, po by light-dark box method; type: functional; in short: as §4
[31] = tested on: Mus musculus; assay: Effect on learning and memory performance in CD1 albino mouse assessed as retention session latency at 3 mg/kg, po by passive avoidance test; type: functional; in short: as §3
[32] = tested on: Mus musculus; assay: Effect on ethanol-induced sleep in CD1 albino mouse time assessed as endurance time 6.5 mg/kg, po; type: functional; in short: as §1
[33] = tested on: Mus musculus; assay: Effect on learning and memory performance in CD1 albino mouse assessed as retention session latency at 12.5 mg/kg, po by passive avoidance test; type: functional; in short: as §3
[34] = tested on: Mus musculus; assay: Antianxiety activity in CD1 albino mouse assessed as time spent in light at 1 mg/kg, po by light-dark box method; type: functional; in short: as §4
[35] = tested on: Mus musculus; assay: Toxic myorelaxant activity in CD1 albino mouse assessed as number of falls in 30 secs at 12.5 mg/kg, po after 30 mins by rotarod test; type: toxicity, organism-based; parameters: dose 12.5 mg/kg, route oral; settings: in vivo; in short: as §2
[36] = tested on: Mus musculus; assay: Effect on ethanol-induced sleep in CD1 albino mouse assessed as endurance time 12.5 mg/kg, po; type: functional; in short: as §1
[37] = tested on: Mus musculus; assay: Anticonvulsant activity in CD1 albino mouse assessed as pentylenetetrazole-induced death latency time at 12.5 mg/kg, po; type: functional; in short: as §5
[38] = tested on: Mus musculus; assay: Effect on learning and memory performance in CD1 albino mouse assessed as retention session latency at 6.5 mg/kg, po by passive avoidance test; type: functional; in short: as §3
[39] = tested on: Mus musculus; assay: Effect on ethanol-induced sleep in CD1 albino mouse time assessed as endurance time 3 mg/kg, po; type: functional; in short: as §1
[40] = tested on: Mus musculus; assay: Effect on learning and memory performance in CD1 albino mouse assessed as training session latency at 12.5 mg/kg, po by passive avoidance test; type: functional; in short: as §3
[41] = tested on: Mus musculus; assay: Anticonvulsant activity in CD1 albino mouse assessed as pentylenetetrazole-induced convulsion latency time at 3 mg/kg, po; type: functional; in short: as §5
[42] = tested on: Mus musculus; assay: Antianxiety activity in CD1 albino mouse assessed as time spent in light at 6.5 mg/kg, po by light-dark box method; type: functional; in short: as §4
[43] = tested on: Mus musculus; assay: Anticonvulsant activity in CD1 albino mouse assessed as pentylenetetrazole-induced convulsion latency time at 12.5 mg/kg, po; type: functional; in short: as §5
[44] = tested on: Mus musculus; assay: Antianxiety activity in CD1 albino mouse assessed as time spent in light at 1 mg/kg, ip by light-dark box method; type: functional; settings: route intraperitoneal; in short: as §4
[45] = tested on: Mus musculus; assay: Effect on learning and memory performance in CD1 albino mouse assessed as training session latency at 1 mg/kg, ip by passive avoidance test; type: functional; settings: route intraperitoneal; in short: as §3
[46] = tested on: Mus musculus; assay: Anticonvulsant activity in CD1 albino mouse assessed as pentylenetetrazole-induced death latency time at 1 mg/kg, ip; type: functional, organism-based; parameters: dose 1 mg/kg; in short: as §5
[47] = tested on: Mus musculus; assay: Effect on learning and memory performance in CD1 albino mouse assessed as retention session latency at 1 mg/kg, ip by passive avoidance test; type: functional; settings: route intraperitoneal; in short: as §3
[48] = tested on: Mus musculus; assay: Anticonvulsant activity in CD1 albino mouse assessed as pentylenetetrazole-induced convulsion latency time at 1 mg/kg, ip; type: functional, organism-based; parameters: dose 1 mg/kg; in short: as §5

Question: For `CCOC(=O)c1ncn2c1CN=C(c1ccc([N+](=O)[O-])cc1)c1ccccc1-2`, which IC50 [1] is on record?
Answer: 1.8 nM

Question: With `CCOC(=O)c1ncn2c1CN(C)C(=O)c1cc(F)ccc1-2` [FLUMAZENIL] as the compound, how does the Ki [1] read?
Answer: 1.9 nM

Question: With `CCOC(=O)c1ncn2c1CN=C(c1ccc([N+](=O)[O-])cc1)c1cc(F)ccc1-2` as the compound, how does the Ratio Ki [2] read?
Answer: 0.86

Question: What about the Ratio Ki [3] of the same compound?
Answer: 0.89

Question: And the Activity [4]?
Answer: Active

Question: What about the Ki [1] of the same compound?
Answer: 14.8 nM

Question: What about the Activity [5] of the same compound?
Answer: > 80%

Question: And the Activity [6]?
Answer: Active

Question: What about the Ki [7] of the same compound?
Answer: 20 nM

Question: What about the Activity [8] of the same compound?
Answer: > 80%

Question: Which results are given for `CN1C(=O)CN=C(c2ccccc2F)c2cc([N+](=O)[O-])ccc21` [FLUNITRAZEPAM]?
Answer: Ratio Ki [2]: 1.6; Ratio Ki [3]: 1.68; Ki [1]: 5.17 nM; Ki [7]: 6.5 nM

Question: Which results are given for `CCOC(=O)c1ncn2c1CN=C(c1cccc([N+](=O)[O-])c1)c1cc(F)ccc1-2`?
Answer: Ratio Ki [2]: 1.2; Time [9]: 7.3 min; Ratio Ki [3]: 1.19; Activity [10]: 2.3; Time [11]: 18.3 s; Activity [12]: 5.1; Time [13]: 17.9 s; Time [14]: 177.8 min; Time [15]: 22.5 min; Activity [4]: Active; Ki [1]: 4.4 nM; Activity [5]: > 80%; Time [16]: 6.1 min; Activity [17]: 2.2; Activity [18]: 5.4; Time [19]: 6.8 min; Activity [6]: Active; Activity [20]: 2.7; Activity [21]: 5.6; Time [22]: 21.9 min; Time [23]: 19.3 min; Time [24]: 169.3 s; Activity [25]: 8.6; Activity [26]: 123.7; Activity [27]: 14.6; Activity [28]: 2.1; Time [29]: 6.8 min; Time [30]: 186.8 s; Ki [7]: 9.7 nM; Time [31]: 88.7 s; Time [32]: 118.2 min; Time [33]: 55.7 s; Time [34]: 132 s; Activity [35]: 4.4; Time [36]: 177.8 min; Time [37]: 39.8 min; Activity [8]: > 80%; Time [38]: 76.5 s; Time [39]: 13.5 min; Time [40]: 16 s; Time [41]: 18.7 min; Time [42]: 181.2 s; Time [43]: 23.6 min

Question: Which results are given for `CN1C(=O)CN=C(c2ccccc2)c2cc(Cl)ccc21` [DIAZEPAM]?
Answer: Time [44]: 175.3 s; Time [14]: >210 min; Time [45]: 20.9 s; Activity [46]: inactive; Time [47]: 52.3 s; Time [29]: 4.6 min; Activity [48]: inactive
